SMILES strings stand for the structures. Active and inactive are the calls of the source. The calls are words filed in the database; no cut-off is given here.

The test system of test [1] is SH-SY5Y. Put plainly: Protection against H2O2-induced mitochondrial dysfunction in human SH-SY5Y cells assessed as recovery of mitochondrial membrane potential at 1.56 to 6.25 uM preincubated for 24 hrs followed by H202 addition measured after 4 hrs by Rh123 staining based inverted light microscopic analysis. In kind it is functional, cell-based. The method in brief: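 Cells in 96-well plates (3.5×10^4 cells/mL) were grown 24 h. They were pretreated 24 h with compound at three concentrations, then exposed to H2O2 (4.8 mM stock) for 4 h. Medium was removed and Rh123 added for 30 min at 37 °C. Cells were washed twice in cold PBS and examined immediately under an inverted microscope for green fluorescence.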

Test [2] deals with HBMEC-2. Put plainly: Protection against H2O2-induced apoptosis in human HBMEC2 cells assessed as reduction in cell disruption at 1.56 to 6.25 uM preincubated for 24 hrs followed by H2O2 addition measured after 4 hrs by Giemsa staining based inverted phase contrast microscopic analysis. Type of test: functional. Summed up:
(§1)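 Cells at 3.5×10^4 cells/mL in 24-well plates were pretreated 24 h with compound at three concentrations, then H2O2 (4.8 mM stock) for 4 h. After PBS washes, cells were fixed in 4% paraformaldehyde/70% cold ethanol for 10 min. Staining was 6% Giemsa or DAPI for 5 min in the dark. Random fields were photographed at 200× by microscope, alongside control and model groups.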

In test [3] the test system is SH-SY5Y. Description: Protection against H2O2-induced apoptosis in human SH-SY5Y cells assessed as decrease in nuclear fragmentation preincubated for 24 hrs followed by H2O2 addition measured after 4 hrs by DAPI staining based inverted phase contrast microscopic analysis. Type of test: functional, cell-based. The method in brief:
as §1

Test [4] has as its system SH-SY5Y. Description: Inhibition of H2O2-induced apoptosis in human SH-SY5Y cells assessed as normal cells at 6.25 uM preincubated for 24 hrs followed by H2O2 addition measured after 4 hrs by Annexin V-FITC/propidium iodide staining based flow cytometry (reference value: 67.2 %). Type of test: functional. Also on record: scale not given: the % may be the effect or the level left. Summed up: (§2)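 Cells were seeded at 3.5×10^4 cells/mL in 6-well plates at 37 °C, 5% CO2. Compound was added at three concentrations for 24 h, then H2O2 (4.8 mM stock solution) to model and drug wells for 4 h. Cells were collected, washed in cold PBS and resuspended in annexin-binding buffer. Staining was annexin V-FITC 10 min, then PI 5 min, in the dark, followed by flow cytometry with quadrant gating.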

Test [5] relates to Chorioallantoic membrane. Description: Induction of angiogenesis in chicken chorioallantoic membrane assessed as increase in vascular density at 1 mg/ml measured after 48 hrs by dissecting microscopic analysis. In kind it is functional, cell membranes. Particulars: Gallus gallus. Summed up:
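Fertile eggs were incubated 7 days at 37 °C and 60% humidity. A small window was opened at one end and the membrane was wetted with a drop of sterile saline. Test solution (0.5, 1 or 2 mg/mL) was applied to the allantoic membrane, with PBS for controls. After 48 h the membrane was separated from the shell, then viewed and photographed under a dissecting microscope.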

The nature of test [6]: Inhibition of H2O2-induced apoptosis in human HBMEC2 cells assessed as early apoptotic cells at 1.56 uM preincubated for 24 hrs followed by H2O2 addition measured after 4 hrs by Annexin V-FITC/propidium iodide staining based flow cytometry (reference value: 8.1 %). Also on record: scale not given: the % may be the effect or the level left. Type of test: functional, HBMEC-2. Summed up: as §2
In general terms: A flow cytometer gives signals particle by particle.

Test [7] in a line: Inhibition of H2O2-induced apoptosis in human HBMEC2 cells assessed as late apoptotic cells at 6.25 uM preincubated for 24 hrs followed by H2O2 addition measured after 4 hrs by Annexin V-FITC/propidium iodide staining based flow cytometry (reference value: 29.4 %). Type of test: functional, HBMEC-2. More on the design: scale not given: the % may be the effect or the level left. Summed up:
as §2

The test system of test [8] is SH-SY5Y. Description: Inhibition of H2O2-induced apoptosis in human SH-SY5Y cells assessed as late apoptotic cells at 3.13 uM preincubated for 24 hrs followed by H2O2 addition measured after 4 hrs by Annexin V-FITC/propidium iodide staining based flow cytometry (reference value: 26.5 %). In kind it is functional. Also on record: scale not given: the % may be the effect or the level left. Summed up:
as §2

Test [9] is described as follows: Inhibition of H2O2-induced apoptosis in human HBMEC2 cells assessed as late apoptotic cells at 1.56 uM preincubated for 24 hrs followed by H2O2 addition measured after 4 hrs by Annexin V-FITC/propidium iodide staining based flow cytometry (reference value: 29.4 %). In kind it is functional, HBMEC-2. Also on record: scale not given: the % may be the effect or the level left. Summed up:
as §2

The subject of test [10] is SH-SY5Y. Description: Inhibition of H2O2-induced apoptosis in human SH-SY5Y cells assessed as normal cells at 3.13 uM preincubated for 24 hrs followed by H2O2 addition measured after 4 hrs by Annexin V-FITC/propidium iodide staining based flow cytometry (reference value: 67.2 %). More on the design: scale not given: the % may be the effect or the level left. Type of test: functional. Summed up: as §2

Test [11] deals with SH-SY5Y. Put plainly: Inhibition of H2O2-induced apoptosis in human SH-SY5Y cells preincubated for 24 hrs followed by H2O2 addition measured after 4 hrs by Annexin V-FITC/propidium iodide staining based flow cytometry. Type of test: functional, cell-based. The method in brief: as §2
The nature of test [12]: Inhibition of H2O2-induced apoptosis in human HBMEC2 cells assessed as necrotic cells at 1.56 uM preincubated for 24 hrs followed by H2O2 addition measured after 4 hrs by Annexin V-FITC/propidium iodide staining based flow cytometry (reference value: 0.4 %). In kind it is functional, HBMEC-2. More on the design: scale not given: the % may be the effect or the level left. Summed up:
as §2

The test system of test [13] is HBMEC-2. Put plainly: Inhibition of H2O2-induced apoptosis in human HBMEC2 cells preincubated for 24 hrs followed by H2O2 addition measured after 4 hrs by Annexin V-FITC/propidium iodide staining based flow cytometry. Type of test: functional, cell-based. Summed up:
as §2

The test system of test [14] is SH-SY5Y. Description: Inhibition of H2O2-induced apoptosis in human SH-SY5Y cells assessed as necrotic cells at 1.56 uM preincubated for 24 hrs followed by H2O2 addition measured after 4 hrs by Annexin V-FITC/propidium iodide staining based flow cytometry (reference value: 0.9 %). Type of test: functional. More on the design: scale not given: the % may be the effect or the level left. Summed up: as §2

A short description of test [15]: Inhibition of H2O2-induced apoptosis in human HBMEC2 cells assessed as necrotic cells at 6.25 uM preincubated for 24 hrs followed by H2O2 addition measured after 4 hrs by Annexin V-FITC/propidium iodide staining based flow cytometry (reference value: 0.4 %). In kind it is functional, HBMEC-2. Also on record: scale not given: the % may be the effect or the level left. Summed up: as §2

The subject of test [16] is HBMEC-2. Description: Protection against H2O2-induced apoptosis in human HBMEC2 cells assessed as decrease in nuclear fragmentation preincubated for 24 hrs followed by H2O2 addition measured after 4 hrs by DAPI staining based inverted phase contrast microscopic analysis. Type of test: functional, cell-based. Summed up: as §1
Test [17] in a line: Inhibition of H2O2-induced apoptosis in human HBMEC2 cells assessed as normal cells at 6.25 uM preincubated for 24 hrs followed by H2O2 addition measured after 4 hrs by Annexin V-FITC/propidium iodide staining based flow cytometry (reference value: 62.1 %). In kind it is functional, HBMEC-2. Also on record: scale not given: the % may be the effect or the level left. Summed up:
as §2

Test [18] relates to SH-SY5Y. Put plainly: Inhibition of H2O2-induced apoptosis in human SH-SY5Y cells assessed as late apoptotic cells at 6.25 uM preincubated for 24 hrs followed by H2O2 addition measured after 4 hrs by Annexin V-FITC/propidium iodide staining based flow cytometry (reference value: 26.5 %). Type of test: functional. More on the design: scale not given: the % may be the effect or the level left. The method in brief:
as §2

Test [19] is described as follows: Inhibition of H2O2-induced apoptosis in human HBMEC2 cells assessed as necrotic cells at 3.13 uM preincubated for 24 hrs followed by H2O2 addition measured after 4 hrs by Annexin V-FITC/propidium iodide staining based flow cytometry (reference value: 0.4 %). Type of test: functional, HBMEC-2. Also on record: scale not given: the % may be the effect or the level left. The method in brief:
as §2

The test system of test [20] is HBMEC-2. Put plainly: Protection against H2O2-induced apoptosis in human HBMEC2 cells assessed as reduction in cell shrinkage at 1.56 to 6.25 uM preincubated for 24 hrs followed by H2O2 addition and measured after 4 hrs by Giemsa staining based inverted phase contrast microscopic analysis. In kind it is functional. Summed up: as §1
Test [21] relates to HBMEC-2. Description: Protection against H2O2-induced apoptosis in human HBMEC2 cells assessed as decrease in number of irregular cells preincubated for 24 hrs followed by H2O2 addition measured after 4 hrs by DAPI staining based inverted phase contrast microscopic analysis. In kind it is functional, cell-based. The method in brief: as §1
Test [22] is described as follows: Inhibition of H2O2-induced apoptosis in human HBMEC2 cells assessed as early apoptotic cells at 6.25 uM preincubated for 24 hrs followed by H2O2 addition measured after 4 hrs by Annexin V-FITC/propidium iodide staining based flow cytometry (reference value: 8.1 %). Type of test: functional, HBMEC-2. More on the design: scale not given: the % may be the effect or the level left. Summed up: as §2

In the case of `COc1cc(CNC(=O)/C=C/c2cc(OC)c(OC)cc2OC)ccc1O`, the result in [1], in [2], in test [5] and in [20] was Active. Further, the Activity result is “Dose-dependent effect” in [3]; 82.3% in test [4]; 9.1% in test [6]; 10.2% in test [7]; 21% in [8]; 19.3% in test [9]. Also, the Activity in test [10] was 74.7%; in [12], 1%; in [14], 1.4%; in test [15] it was 0.1%; in [16] it was “Dose-dependent effect”; in test [17], 81.4%. Also, the Activity in test [18] is 14%; in [19], 0.1%; in [21] it was “Dose-dependent effect”; in test [22], 8.3%. Also, the inhibition result in [11] and in [13] was “Dose-dependent effect” throughout.
